Assay results from different studies.
Protocols differ between the studies behind these lines.
CDK7 with cyclin H: Cyclin-dependent kinase 7, with cyclin H (CDK7, Homo sapiens, UniProt P50613)
CDK7: Cyclin-dependent kinase 7 (CDK7, Homo sapiens, UniProt P50613)

For `O=C1NC(=O)c2cc(Nc3ccc(F)cc3)c(Nc3ccc(F)cc3)cc21`, the remaining signal was 100% (CDK7 with cyclin H; cell-free assay; 0.5 µM).
`C=C1CC[C@@H]2[C@](C)(CO)[C@H](O)CC[C@@]2(C)[C@@H]1CCC1=CCOC1=O` gave an inhibition of 22.8% (CDK7 with cyclin H; enzyme activity; inhibitor; ADP detection; 10 µM).
`C[C@@H]1CN(c2cc(-c3n[nH]c4ccc(OC5(C)CC5)cc34)ncn2)C[C@H](C)O1` has a remaining binding of 56% (CDK7; cell-free assay; competition with immobilised ligand; 0.1 µM).
With `Cn1cc2c3ccccc3nc-2c2ccccc21` the inhibition was 38.3% (CDK7 with cyclin H; enzyme activity; inhibitor; ADP detection; 10 µM).
`O=C(Nc1cnn(-c2csc(C(=O)NC3COC3)c2)c1)Nc1ccccc1Cl` has a remaining activity of 99.7% (CDK7 with cyclin H; enzyme activity; inhibitor; 5 µM).
For `CN(c1ccnc(CNc2nc(Nc3ccc4c(c3)CC(=O)N4)ncc2C(F)(F)F)n1)S(C)(=O)=O`, the remaining binding was 3.5% (CDK7; cell-free assay; competition with immobilised ligand; 1 µM).
For `CC(C)(C)c1nc2c(s1)c1nc(N)ncc1c1ccc(NS(=O)(=O)c3c(F)cccc3F)c(F)c12`, the remaining activity was 123% (CDK7 with cyclin H; enzyme activity; inhibitor; radiometric; 1 µM).
For `CNC(=O)c1cc(Oc2ccc(NC(=O)Nc3ccc(Cl)c(C(F)(F)F)c3)cc2)ccn1`, the inhibition was -36% (CDK7 with cyclin H; enzyme activity; inhibitor; 10 µM).
For `COc1cc2oc(-c3ccccc3)cc(=O)c2c(OC)c1OC`, the inhibition was 22.4% (CDK7 with cyclin H; enzyme activity; inhibitor; ADP detection; 10 µM).
`CCS(=O)(=O)c1cc2cc(C[C@@](O)(CC(C)(C)c3ccc(F)cc3C(N)=O)C(F)(F)F)[nH]c2cn1` gave a remaining binding of 99% (CDK7; cell-free assay; competition with immobilised ligand; 1 µM).
`CCN(CC)CCNC(=O)c1c(C)[nH]c(/C=C2\C(=O)Nc3ccc(F)cc32)c1C` gave a remaining signal of 73.4% (CDK7 with cyclin H; cell-free assay; 0.5 µM).
The inhibition of `O=c1cc(-c2ccccc2)oc2cc(O)cc(O)c12` is reported as 58.8% (CDK7 with cyclin H; enzyme activity; inhibitor; ADP detection; 10 µM).
For `CO[C@@H](C)c1c(Nc2ccc([C@@H](N(C)C(=O)C3CCS(=O)(=O)CC3)C(F)(F)F)cc2)cnc2cc(Cl)nn12`, the remaining binding was 100% (CDK7; cell-free assay; competition with immobilised ligand; 1 µM).
The inhibition of `COC(=O)C1=CO[C@@H](C)[C@H]2CN3CCc4c([nH]c5ccccc45)[C@@H]3C[C@H]12` is reported as -41.8% (CDK7 with cyclin H; enzyme activity; inhibitor; ADP detection; 10 µM).
With `Cc1cc(NC(=O)c2cccc3cc(-c4cccc5[nH]nc(N)c45)ccc23)ccc1F` the activity vs control was 117% (CDK7; enzyme activity; inhibitor; 0.1 µM).
The remaining binding of `Cc1cc(NC(=O)c2cccc(S(F)(F)(F)(F)F)c2)cc(-n2ccn3nc(-c4cccnc4)cc23)c1` is reported as 100% (CDK7; cell-free assay; competition with immobilised ligand; 1 µM).
`Oc1ccc(-c2nc(-c3ccncc3)c(-c3ccc(F)cc3)[nH]2)cc1` gave a remaining signal of 99.4% (CDK7 with cyclin H; cell-free assay; 0.5 µM).
`CN1CCN(c2cnc3c(C4CCN(C(=O)c5ccc(OC(F)(F)F)cc5N)CC4)ncnc3c2)CC1` gave a remaining binding of 89% (CDK7; cell-free assay; competition with immobilised ligand; 1 µM).
For `CCCCNc1ncc2c(-c3ccc(F)cc3)nn(C[C@H]3CC[C@H](N)CC3)c2n1`, the inhibition was 31.5% (CDK7; target engagement in cells; inhibitor; chemoproteomics; 20 mM).
`COc1ccc(-c2coc3cc(O)cc(O)c3c2=O)cc1` has an inhibition of 41.3% (CDK7 with cyclin H; enzyme activity; inhibitor; ADP detection; 10 µM).
With `Cc1cnc(NC2CCOCC2)nc1-n1cnc(C(=O)NC(CN)c2cc(F)cc(Cl)c2)c1` (stereo not drawn) the remaining activity was 16% (CDK7; enzyme activity; inhibitor; radiometric; 1 µM).
With `CCCOc1ccc(OC)c(F)c1C(=O)c1ccc(C(=O)N[C@@H]2CNC[C@H]2NC(=O)c2ccc3[nH]ncc3c2)cc1` the remaining activity was 13% (CDK7; enzyme activity; inhibitor; 10 µM).
The remaining binding of `CNC(=O)c1ccc(Nc2ncc(C(F)(F)F)c(NCc3nccnc3N(C)S(C)(=O)=O)n2)cc1` is reported as 59% (CDK7; cell-free assay; competition with immobilised ligand; 0.1 µM).
With `CCN(CC)c1ccc(C2=NNC(=O)CC2C)cc1[N+](=O)[O-]` (stereo not drawn) the remaining activity was 96% (CDK7; enzyme activity; inhibitor; 10 µM).
The inhibition of `COc1cc(-c2cc(-c3ccc(N4CCNCC4)cc3)cnc2C)cc(OC)c1OC` is reported as 0% (CDK7; enzyme activity; inhibitor; 0.1 µM).
For `Cn1cnc(Br)c1C1=CN(c2ncnc3[nH]cnc23)CCS1`, the inhibition was 44.3% (CDK7; enzyme activity; inhibitor; radiometric; 2 µM).
For `CN1C(=N)N(C)/C(=C/c2c[nH]c3ccccc23)C1=O`, the inhibition was 34.1% (CDK7 with cyclin H; enzyme activity; inhibitor; ADP detection; 10 µM).
The remaining signal of `Cc1ccc(NC(=O)c2ccc(C)c(C(F)(F)F)c2)cc1C#Cc1nn(C2CCC(O)CC2)c2ncnc(N)c12` (stereo not drawn) is reported as 103% (CDK7; cell-free assay; 10 µM).
`Cc1cc(=O)c2c(O)cc(O)cc2o1` gave an inhibition of 29.4% (CDK7 with cyclin H; enzyme activity; inhibitor; ADP detection; 10 µM).
`Cc1nc(Cc2cccc(C(F)(F)F)c2)sc1-c1ccc(C(N)=O)nc1` gave a remaining binding of 90% (CDK7; cell-free assay; competition with immobilised ligand; 1 µM).
